According to ChEMBL document CHEMBL4359870, “Identification of a new family of pyrazolo[3,4-d]pyrimidine derivatives as multitarget Fyn-Blk-Lyn inhibitors active on B- and T-lymphoma cell lines” (Eur J Med Chem, 2019):
pIC50, pKi: −log10 of the molar value. Values after ≈ are worked out from the molar mass of the structure shown. Active and inactive are the calls of the source. The calls are words filed in the database; no cut-off is given here.

Tested on: SU-DHL-8
Experiment: Induction of cell cycle arrest in human SUDHL8 cells assessed as accumulation at sub-G0 phase at 5 to 10 uM after 72 hrs by 7AAD staining based assay
Type: functional
Conditions: not given

| Compound | Activity |
| --- | --- |
| Nc1ncnc2c1c(-c1ccc(CO)cc1)nn2CC(Cl)c1ccccc1 (racemic) | Active |

Tested on: Farage
Experiment: Antiproliferative activity against human Farage cells assessed as reduction in cell viability after 72 hrs by MTT assay
Conditions: not given

| Compound | pIC50 |
| --- | --- |
| Nc1ncnc2c1c(-c1ccc(Cl)cc1)nn2CCc1ccccc1 | 4.73 |
| Cc1ccc(-c2nn(CC(Cl)c3ccccc3)c3ncnc(N)c23)cc1 (stereo not given) | 4.72 |
| Nc1ncnc2c1c(-c1ccc(I)cc1)nn2CC(Cl)c1ccccc1 (racemic) | 4.90 |
| Nc1ncnc2c1c(-c1cccc(Cl)c1)nn2CC(Cl)c1ccccc1 (racemic) | 4.51 |
| CC(Cn1nc(-c2ccc([N+](=O)[O-])cc2)c2c(N)ncnc21)c1ccccc1 (racemic) | < 4.00 |
| Nc1ncnc2c1c(-c1ccc(Br)cc1)nn2CC(Cl)c1ccccc1 (racemic) | 4.87 |
| Nc1ncnc2c1c(-c1ccc(CO)cc1)nn2CC(Cl)c1ccccc1 (racemic) | 5.15 |

Tested on: HuT78
Experiment: Antiproliferative activity against human HUT78 cells assessed as reduction in cell viability after 72 hrs by MTT assay
Conditions: HuT78, 72 h

| Compound | pIC50 |
| --- | --- |
| Nc1ncnc2c1c(-c1ccc(Cl)cc1)nn2CCc1ccccc1 | < 4.00 |
| Cc1ccc(-c2nn(CC(Cl)c3ccccc3)c3ncnc(N)c23)cc1 (stereo not given) | 4.95 |
| Nc1ncnc2c1c(-c1ccc(I)cc1)nn2CC(Cl)c1ccccc1 (racemic) | 4.92 |
| Nc1ncnc2c1c(-c1cccc(Cl)c1)nn2CC(Cl)c1ccccc1 (racemic) | < 4.00 |
| CC(Cn1nc(-c2ccc([N+](=O)[O-])cc2)c2c(N)ncnc21)c1ccccc1 (racemic) | < 4.00 |
| Nc1ncnc2c1c(-c1ccc(Br)cc1)nn2CC(Cl)c1ccccc1 (racemic) | 4.68 |
| Nc1ncnc2c1c(-c1ccc(CO)cc1)nn2CC(Cl)c1ccccc1 (racemic) | 5.35 |

Molecular target: Tyrosine-protein kinase Lyn (Homo sapiens, UniProt P07948)
Experiment: Inhibition of LYN (unknown origin) using KVEKIGEGTYGVVYK as substrate in presence of [gamma33P]ATP as substrate in presence of [gamma33P]ATP by scintillation counting method
Conditions: not given
In short: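 Lyn radiometric assay with 200 µM Src-peptide, 40 µM ATP plus γ-33P ATP, 0.0013% NP-40, 10-50 ng enzyme, 10% DMSO, 30 °C for 10 min. ID50 taken from velocity fits. Ki derived assuming ATP-competitive binding, with ATP Km 39.9 µM.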

Chain of Tyrosine-protein kinase Lyn (P07948 whole entry): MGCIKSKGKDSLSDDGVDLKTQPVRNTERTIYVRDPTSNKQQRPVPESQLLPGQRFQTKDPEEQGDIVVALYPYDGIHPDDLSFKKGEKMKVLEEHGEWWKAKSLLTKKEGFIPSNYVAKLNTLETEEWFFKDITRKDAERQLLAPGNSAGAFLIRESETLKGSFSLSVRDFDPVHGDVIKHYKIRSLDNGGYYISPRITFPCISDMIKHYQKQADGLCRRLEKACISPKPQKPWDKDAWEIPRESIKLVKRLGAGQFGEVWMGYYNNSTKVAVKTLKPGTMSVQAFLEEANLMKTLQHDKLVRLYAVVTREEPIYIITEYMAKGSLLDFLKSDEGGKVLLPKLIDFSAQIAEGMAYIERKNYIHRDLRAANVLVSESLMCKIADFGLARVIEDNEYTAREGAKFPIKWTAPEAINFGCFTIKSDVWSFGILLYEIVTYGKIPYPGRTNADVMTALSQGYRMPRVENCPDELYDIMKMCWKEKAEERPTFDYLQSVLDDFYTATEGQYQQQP

| pKi | Compound |
| --- | --- |
| 6.72 | Nc1ncnc2c1c(-c1ccc(CO)cc1)nn2CC(Cl)c1ccccc1 (racemic) |

Tested on: SU-DHL-8
Experiment: Antiproliferative activity against human SUDHL8 cells assessed as reduction in cell viability after 72 hrs by MTT assay
Conditions: SU-DHL-8, 72 h

| Compound | pIC50 |
| --- | --- |
| Nc1ncnc2c1c(-c1ccc(Cl)cc1)nn2CCc1ccccc1 | 4.44 |
| Nc1ncnc2c1c(-c1cccc(Cl)c1)nn2CC(Cl)c1ccccc1 (racemic) | 4.86 |
| CC(Cn1nc(-c2ccc([N+](=O)[O-])cc2)c2c(N)ncnc21)c1ccccc1 (racemic) | < 4.00 |
| Nc1ncnc2c1c(-c1ccc(Br)cc1)nn2CC(Cl)c1ccccc1 (racemic) | 4.93 |
| Nc1ncnc2c1c(-c1ccc(CO)cc1)nn2CC(Cl)c1ccccc1 (racemic) | 5.21 |

More lines, now with the values ahead:

| pIC50 | Compound |
| --- | --- |
| 4.92 | Cc1ccc(-c2nn(CC(Cl)c3ccccc3)c3ncnc(N)c23)cc1 (stereo not given) |
| 4.94 | Nc1ncnc2c1c(-c1ccc(I)cc1)nn2CC(Cl)c1ccccc1 (racemic) |

Tested on: HH
Experiment: Antiproliferative activity against human HH cells assessed as reduction in cell viability after 72 hrs by MTT assay
Conditions: not given

| Compound | pIC50 |
| --- | --- |
| Nc1ncnc2c1c(-c1ccc(Cl)cc1)nn2CCc1ccccc1 | 4.74 |
| Cc1ccc(-c2nn(CC(Cl)c3ccccc3)c3ncnc(N)c23)cc1 (stereo not given) | 4.83 |
| Nc1ncnc2c1c(-c1ccc(I)cc1)nn2CC(Cl)c1ccccc1 (racemic) | 5.28 |
| Nc1ncnc2c1c(-c1cccc(Cl)c1)nn2CC(Cl)c1ccccc1 (racemic) | 4.37 |
| CC(Cn1nc(-c2ccc([N+](=O)[O-])cc2)c2c(N)ncnc21)c1ccccc1 (racemic) | < 4.00 |
| Nc1ncnc2c1c(-c1ccc(Br)cc1)nn2CC(Cl)c1ccccc1 (racemic) | 4.91 |
| Nc1ncnc2c1c(-c1ccc(CO)cc1)nn2CC(Cl)c1ccccc1 (racemic) | 5.62 |

Tested on: not listed separately
Experiment: Apparent permeability of compound at 500 uM after 5 hrs by UV/LC-MS analysis based GI-PAMPA assay
Type: ADME
Conditions: not given
In short: (§1)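 GI-PAMPA run with donor compound at 500 µM final, diluted from 1 mM DMSO into pH 7.4 25.0 mM phosphate buffer. Filter coated with 1% (w/v) phosphatidylcholine in dodecane. Acceptor was 50% v/v DMSO/phosphate buffer. Incubated 5 h at r.t. with gentle shaking. Donor and acceptor wells quantified by UV/LC-MS peak area. Papp and membrane retention calculated by equation, in triplicate.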

| Papp at 5 h, 500 µM | Compound |
| --- | --- |
| 10.8 ×10⁻⁶ cm/s | Nc1ncnc2c1c(-c1ccc(CO)cc1)nn2CC(Cl)c1ccccc1 (racemic) |

Tested on: H9
Experiment: Antiproliferative activity against human H9 cells assessed as reduction in cell viability after 72 hrs by MTT assay
Conditions: H9, 72 h

| Compound | pIC50 |
| --- | --- |
| Nc1ncnc2c1c(-c1ccc(Cl)cc1)nn2CCc1ccccc1 | < 4.00 |
| Cc1ccc(-c2nn(CC(Cl)c3ccccc3)c3ncnc(N)c23)cc1 (stereo not given) | < 4.00 |
| Nc1ncnc2c1c(-c1ccc(I)cc1)nn2CC(Cl)c1ccccc1 (racemic) | 4.94 |
| Nc1ncnc2c1c(-c1cccc(Cl)c1)nn2CC(Cl)c1ccccc1 (racemic) | 4.66 |
| CC(Cn1nc(-c2ccc([N+](=O)[O-])cc2)c2c(N)ncnc21)c1ccccc1 (racemic) | < 4.00 |
| Nc1ncnc2c1c(-c1ccc(Br)cc1)nn2CC(Cl)c1ccccc1 (racemic) | 4.66 |
| Nc1ncnc2c1c(-c1ccc(CO)cc1)nn2CC(Cl)c1ccccc1 (racemic) | 5.47 |

Tested on: FEPD
Experiment: Induction of cell cycle arrest in human FEPD cells assessed as accumulation at sub-G0 phase at 5 to 10 uM after 72 hrs by 7AAD staining based assay
Type: functional
Conditions: not given

| Compound | Activity |
| --- | --- |
| Nc1ncnc2c1c(-c1ccc(CO)cc1)nn2CC(Cl)c1ccccc1 (racemic) | Active |

Tested on: not listed separately
Experiment: Metabolic stability in human liver microsomes assessed as compound remaining at 50 uM after 1 hr by UV/LC-MS analysis relative to control
Type: ADME, Microsome
Conditions: read-out: Stability
In short: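 Human liver microsomes at 0.2 mg/mL with NADPH regenerating system, compound at 50 µM in pH 7.4 25 mM phosphate buffer, 37 °C for 1 h. Quenched with acetonitrile, then supernatant dried and taken up in methanol. Unmetabolized percentage measured by UV/LC-MS. Mean of at least three experiments.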

| remaining at 1 h, 50 µM | Compound |
| --- | --- |
| 85% | Nc1ncnc2c1c(-c1ccc(CO)cc1)nn2CC(Cl)c1ccccc1 (racemic) |

Tested on: not listed separately
Experiment: Membrane retention of compound at 500 uM after 5 hrs by UV/LC-MS analysis based GI-PAMPA assay relative to control
Type: ADME
Conditions: not given
In short: as §1

| R% | Compound |
| --- | --- |
| 15.2% | Nc1ncnc2c1c(-c1ccc(CO)cc1)nn2CC(Cl)c1ccccc1 (racemic) |

Tested on: not listed separately
Experiment: Aqueous solubility of compound at 1 mg after 24 hrs by LC-MS/MS analysis
Type: physicochemical
Conditions: water
In short: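 Solid compound (1 mg) shaken in 1 mL water at 20 °C for 24 h, then filtered through 0.45 µm nylon. Dissolved concentration measured by LC-MS-MS against a methanol calibration curve, in triplicate. Mean of at least three experiments.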

| solubility at 24 h | Compound |
| --- | --- |
| 0.09 µg/mL (≈ 0.237 µM) | Nc1ncnc2c1c(-c1ccc(CO)cc1)nn2CC(Cl)c1ccccc1 (racemic) |

Tested on: DOHH-2
Experiment: Antiproliferative activity against human DOHH2 cells assessed as reduction in cell viability after 72 hrs by MTT assay
Conditions: DOHH-2, 72 h

| Compound | pIC50 |
| --- | --- |
| Nc1ncnc2c1c(-c1ccc(Cl)cc1)nn2CCc1ccccc1 | 4.93 |
| Cc1ccc(-c2nn(CC(Cl)c3ccccc3)c3ncnc(N)c23)cc1 (stereo not given) | 4.93 |
| Nc1ncnc2c1c(-c1ccc(I)cc1)nn2CC(Cl)c1ccccc1 (racemic) | 5.43 |
| Nc1ncnc2c1c(-c1cccc(Cl)c1)nn2CC(Cl)c1ccccc1 (racemic) | 4.56 |
| CC(Cn1nc(-c2ccc([N+](=O)[O-])cc2)c2c(N)ncnc21)c1ccccc1 (racemic) | < 4.00 |
| Nc1ncnc2c1c(-c1ccc(Br)cc1)nn2CC(Cl)c1ccccc1 (racemic) | 4.96 |
| Nc1ncnc2c1c(-c1ccc(CO)cc1)nn2CC(Cl)c1ccccc1 (racemic) | 5.61 |

Tested on: HuT78
Experiment: Induction of cell cycle arrest in human HUT78 cells assessed as accumulation at sub-G0 phase at 5 to 10 uM after 72 hrs by 7AAD staining based assay
Type: functional
Conditions: not given

| Compound | Activity |
| --- | --- |
| Nc1ncnc2c1c(-c1ccc(CO)cc1)nn2CC(Cl)c1ccccc1 (racemic) | Active |

Molecular target: Tyrosine-protein kinase Fyn (Homo sapiens, UniProt P06241)
Experiment: Inhibition of recombinant full length N-terminal His6 tagged human FYN expressed in baculovirus infected sf21 cells using KVEKIGEGTYGVVYK as substrate in presence of [gamma33P]ATP by scintillation counting method
Conditions: not given
In short: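 Fyn radiometric assay with 250 µM Src-peptide, 100 µM ATP plus γ-33P ATP, 0.00087% NP-40, 10-50 ng enzyme, 10% DMSO, 30 °C for 10 min. ID50 taken from velocity fits. Ki derived assuming ATP-competitive binding, with ATP Km 102 µM.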

Chain of Tyrosine-protein kinase Fyn (P06241 whole entry): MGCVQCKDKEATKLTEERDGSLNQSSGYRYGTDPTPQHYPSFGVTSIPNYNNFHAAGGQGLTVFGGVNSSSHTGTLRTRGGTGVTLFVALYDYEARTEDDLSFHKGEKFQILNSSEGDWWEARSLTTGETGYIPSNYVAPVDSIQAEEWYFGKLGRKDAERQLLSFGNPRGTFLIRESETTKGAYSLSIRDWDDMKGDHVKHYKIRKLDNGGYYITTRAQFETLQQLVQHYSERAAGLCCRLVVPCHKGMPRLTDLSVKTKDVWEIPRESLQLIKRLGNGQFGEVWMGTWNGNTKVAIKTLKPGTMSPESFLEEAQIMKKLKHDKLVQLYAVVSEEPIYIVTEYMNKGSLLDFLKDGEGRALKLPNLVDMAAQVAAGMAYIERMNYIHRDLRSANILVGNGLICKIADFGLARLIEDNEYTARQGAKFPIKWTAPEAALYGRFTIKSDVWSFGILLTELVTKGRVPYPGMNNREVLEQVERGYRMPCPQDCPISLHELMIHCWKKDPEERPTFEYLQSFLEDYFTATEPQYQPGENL

| pKi | Compound |
| --- | --- |
| 6.92 | Nc1ncnc2c1c(-c1ccc(CO)cc1)nn2CC(Cl)c1ccccc1 (racemic) |

Tested on: FEPD
Experiment: Antiproliferative activity against human FEPD cells assessed as reduction in cell viability after 72 hrs by MTT assay
Conditions: not given

| Compound | pIC50 |
| --- | --- |
| Nc1ncnc2c1c(-c1ccc(Cl)cc1)nn2CCc1ccccc1 | 4.51 |
| Cc1ccc(-c2nn(CC(Cl)c3ccccc3)c3ncnc(N)c23)cc1 (stereo not given) | < 4.00 |
| Nc1ncnc2c1c(-c1ccc(I)cc1)nn2CC(Cl)c1ccccc1 (racemic) | 4.69 |
| Nc1ncnc2c1c(-c1cccc(Cl)c1)nn2CC(Cl)c1ccccc1 (racemic) | 4.60 |
| CC(Cn1nc(-c2ccc([N+](=O)[O-])cc2)c2c(N)ncnc21)c1ccccc1 (racemic) | < 4.00 |
| Nc1ncnc2c1c(-c1ccc(Br)cc1)nn2CC(Cl)c1ccccc1 (racemic) | 4.66 |
| Nc1ncnc2c1c(-c1ccc(CO)cc1)nn2CC(Cl)c1ccccc1 (racemic) | 4.96 |

Tested on: SU-DHL-6
Experiment: Antiproliferative activity against human SUDHL6 cells assessed as reduction in cell viability after 72 hrs by MTT assay
Conditions: SU-DHL-6, 72 h

| Compound | pIC50 |
| --- | --- |
| Nc1ncnc2c1c(-c1ccc(Cl)cc1)nn2CCc1ccccc1 | < 4.00 |
| Nc1ncnc2c1c(-c1cccc(Cl)c1)nn2CC(Cl)c1ccccc1 (racemic) | < 4.00 |
| CC(Cn1nc(-c2ccc([N+](=O)[O-])cc2)c2c(N)ncnc21)c1ccccc1 (racemic) | < 4.00 |
| Nc1ncnc2c1c(-c1ccc(Br)cc1)nn2CC(Cl)c1ccccc1 (racemic) | 4.34 |
| Nc1ncnc2c1c(-c1ccc(CO)cc1)nn2CC(Cl)c1ccccc1 (racemic) | 5.03 |

The next lines start with the values.

| pIC50 | Compound |
| --- | --- |
| 4.63 | Cc1ccc(-c2nn(CC(Cl)c3ccccc3)c3ncnc(N)c23)cc1 (stereo not given) |
| 4.88 | Nc1ncnc2c1c(-c1ccc(I)cc1)nn2CC(Cl)c1ccccc1 (racemic) |
